This passage reports IC50 and Activity results from ChEMBL document CHEMBL1137508, “Pentacyclic triterpenes. Part 5: synthesis and SAR study of corosolic acid derivatives as inhibitors of glycogen phosphorylases” (Bioorg Med Chem Lett, 2007).

SMILES strings stand for the structures. pIC50: −log10 of the molar value. The source made the active and inactive calls. No cut-off for these calls is given here.

Biological target in one assay: not listed separately
Briefly: (§1) Inhibition of rabbit muscle glycogen phosphorylase a. The arrangement: species or system Oryctolagus cuniculus. An outline of the steps: (§2)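 Rabbit muscle glycogen phosphorylase a activity was measured in the glycogen-synthesis direction by quantifying phosphate released from glucose-1-phosphate. Values are means of three experiments.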
As a reminder, the pIC50 is the IC50 on a negative log10 scale, so that one unit is a factor of ten. Turning to `C[C@H]1[C@H](C)CC[C@]2(C(=O)OCc3ccccc3)CC[C@]3(C)C(=CC[C@@H]4[C@@]5(C)C=C(O)C(=O)C(C)(C)[C@@H]5CC[C@]43C)[C@H]12`, the pIC50 was 5.14. In turn, `CCCOC(=O)[C@]12CC[C@@H](C)[C@H](C)[C@H]1C1=CC[C@@H]3[C@@]4(C)C[C@@H](O)[C@H](O)C(C)(C)[C@@H]4CC[C@@]3(C)[C@]1(C)CC2` had a pIC50 of 4.08.

Regarding `C[C@H]1[C@H](C)CC[C@]2(C(=O)OCc3ccccc3)CC[C@]3(C)C(=CC[C@@H]4[C@@]5(C)C[C@@H](O)[C@H](O)C(C)(C)[C@@H]5CC[C@]43C)[C@H]12`, the negative-log IC50 (pIC50) is 4.39.

For the molecule `CCC(=O)O[C@@H]1C[C@]2(C)[C@H]3CC=C4[C@@H]5[C@@H](C)[C@H](C)CC[C@]5(C(=O)O)CC[C@@]4(C)[C@]3(C)CC[C@H]2C(C)(C)[C@H]1OC(=O)CC`, the pIC50 is 4.13. On the same count and under the same terms, next, `C=CCOC(=O)[C@]12CC[C@@H](C)[C@H](C)[C@H]1C1=CC[C@@H]3[C@@]4(C)C[C@@H](O)[C@H](O)C(C)(C)[C@@H]4CC[C@@]3(C)[C@]1(C)CC2`: 4.04. Take `CC(=O)O[C@@H]1C[C@]2(C)[C@H]3CC=C4[C@@H]5[C@@H](C)[C@H](C)CC[C@]5(C(=O)O)CC[C@@]4(C)[C@]3(C)CC[C@H]2C(C)(C)[C@H]1O`: the pIC50 is 4.42. On the same count and under the same terms, to `CCOC(=O)[C@]12CC[C@@H](C)[C@H](C)[C@H]1C1=CC[C@@H]3[C@@]4(C)C[C@@H](O)[C@H](O)C(C)(C)[C@@H]4CC[C@@]3(C)[C@]1(C)CC2` belongs 4.33; to `CC(=O)O[C@@H]1C[C@]2(C)[C@H]3CC=C4[C@@H]5[C@@H](C)[C@H](C)CC[C@]5(C(=O)O)CC[C@@]4(C)[C@]3(C)CC[C@H]2C(C)(C)[C@H]1OC(C)=O`, 4.46. On the same count and under the same terms, to `C[C@H]1[C@H](C)CC[C@]2(C(=O)OCc3ccccc3)CC[C@]3(C)C(=CC[C@@H]4[C@@]5(C)C[C@H](O)[C@H](O)C(C)(C)[C@@H]5CC[C@]43C)[C@H]12` belongs 3.97; to `CCOC(=O)COC(=O)[C@]12CC[C@@H](C)[C@H](C)[C@H]1C1=CC[C@@H]3[C@@]4(C)C[C@@H](O)[C@H](O)C(C)(C)[C@@H]4CC[C@@]3(C)[C@]1(C)CC2`, 3.99; to `C[C@H]1[C@H](C)CC[C@]2(C(=O)OCc3ccccc3)CC[C@]3(C)C(=CC[C@@H]4[C@@]5(C)C[C@@H](O)C(=O)C(C)(C)[C@@H]5CC[C@]43C)[C@H]12`, 4.50.

With `Cc1ccc(S(=O)(=O)O[C@@H]2C[C@]3(C)[C@H]4CC=C5[C@@H]6[C@@H](C)[C@H](C)CC[C@]6(C(=O)OCc6ccccc6)CC[C@@]5(C)[C@]4(C)CC[C@H]3C(C)(C)[C@H]2O)cc1`, the negative logarithm of the IC50 (pIC50) was 3.35. The same measure, in the same setting: next, `CCCCCC(=O)O[C@@H]1C[C@]2(C)[C@H]3CC=C4[C@@H]5[C@@H](C)[C@H](C)CC[C@]5(C(=O)O)CC[C@@]4(C)[C@]3(C)CC[C@H]2C(C)(C)[C@H]1O`: 5.49; `C[C@H]1[C@H](C)CC[C@]2(C(=O)O)CC[C@]3(C)C(=CC[C@@H]4[C@@]5(C)C[C@@H](O)[C@H](O)C(C)(C)[C@@H]5CC[C@]43C)[C@H]12` [COROSOLIC ACID]: 4.70.

`C[C@H]1[C@H](C)CC[C@]2(C(=O)OCc3ccccc3)CC[C@]3(C)C(=CC[C@@H]4[C@@]5(C)C[C@@H](OC(=O)CCC(=O)O)[C@H](OC(=O)CCC(=O)O)C(C)(C)[C@@H]5CC[C@]43C)[C@H]12`: the pIC50 is 3.14. Still for that read-out and setting: to `COC(=O)[C@]12CC[C@@H](C)[C@H](C)[C@H]1C1=CC[C@@H]3[C@@]4(C)C[C@@H](O)[C@H](O)C(C)(C)[C@@H]4CC[C@@]3(C)[C@]1(C)CC2` [COROSOLIC ACID METHYL ESTER] belongs 4.47; to `C[C@H]1[C@H](C)CC[C@]2(C(=O)O)CC[C@]3(C)C(=CC[C@@H]4[C@@]5(C)C[C@H](O)[C@H](O)C(C)(C)[C@@H]5CC[C@]43C)[C@H]12`, 3.94; to `C[C@H]1[C@H](C)CC[C@]2(C(=O)OCc3ccccc3)CC[C@]3(C)C(=CC[C@@H]4[C@@]5(C)C[C@@H]6OC6C(C)(C)[C@@H]5CC[C@]43C)[C@H]12` (single isomer, unassigned), 4.16. The same measure, in the same setting: to `CCCCOC(=O)[C@]12CC[C@@H](C)[C@H](C)[C@H]1C1=CC[C@@H]3[C@@]4(C)C[C@@H](O)[C@H](O)C(C)(C)[C@@H]4CC[C@@]3(C)[C@]1(C)CC2` belongs 4.04.

`CCCC(=O)O[C@@H]1C[C@]2(C)[C@H]3CC=C4[C@@H]5[C@@H](C)[C@H](C)CC[C@]5(C(=O)O)CC[C@@]4(C)[C@]3(C)CC[C@H]2C(C)(C)[C@H]1O` had a pIC50 of 4.11.

The molecule `CCC(=O)O[C@@H]1C[C@]2(C)[C@H]3CC=C4[C@@H]5[C@@H](C)[C@H](C)CC[C@]5(C(=O)O)CC[C@@]4(C)[C@]3(C)CC[C@H]2C(C)(C)[C@H]1O` showed a pIC50 of 4.01. This pIC50 and that of the molecule before are within 0.2 log units of each other. Same read-out and setting: to `C[C@H]1[C@H](C)CC[C@]2(C(=O)O)CC[C@]3(C)C(=CC[C@@H]4[C@@]5(C)C[C@@H](O)[C@@H](O)C(C)(C)[C@@H]5CC[C@]43C)[C@H]12` [PYGENIC ACID A] belongs 3.67.

Molecule `C[C@H]1[C@H](C)CC[C@]2(C(=O)OCc3ccccc3)CC[C@]3(C)C(=CC[C@@H]4[C@@]5(C)C[C@@H](O)[C@@H](O)C(C)(C)[C@@H]5CC[C@]43C)[C@H]12` gave a pIC50 of 3.49. The pIC50 values of the last two molecules are within 0.2 log units of each other.

With `CC(=O)OC[C@H]1O[C@@H](OC(=O)[C@]23CC[C@@H](C)[C@H](C)[C@H]2C2=CC[C@@H]4[C@@]5(C)C[C@@H](O)[C@H](O)C(C)(C)[C@@H]5CC[C@@]4(C)[C@]2(C)CC3)[C@H](OC(C)=O)[C@@H](OC(C)=O)[C@@H]1OC(C)=O`, the pIC50 is 3.43. This pIC50 and that of the molecule before are within 0.2 log units of each other. The same measure, in the same setting: to `CCCC(=O)O[C@@H]1C[C@]2(C)[C@H]3CC=C4[C@@H]5[C@@H](C)[C@H](C)CC[C@]5(C(=O)O)CC[C@@]4(C)[C@]3(C)CC[C@H]2C(C)(C)[C@H]1OC(=O)CCC` belongs 4.10; to `C[C@H]1[C@H](C)CC[C@]2(C(=O)O)CC[C@]3(C)C(=CC[C@@H]4[C@@]5(C)C[C@@H](OC(=O)c6ccccc6)[C@H](O)C(C)(C)[C@@H]5CC[C@]43C)[C@H]12`, 5.29; to `C[C@H]1[C@H](C)CC[C@]2(C(=O)O[C@@H]3O[C@H](CO)[C@@H](O)[C@H](O)[C@H]3O)CC[C@]3(C)C(=CC[C@@H]4[C@@]5(C)C[C@@H](O)[C@H](O)C(C)(C)[C@@H]5CC[C@]43C)[C@H]12`, 3.98. The same measure, in the same setting: to `C[C@H]1[C@H](C)CC[C@]2(C(=O)OCc3ccccc3)CC[C@]3(C)C(=CC[C@@H]4[C@@]5(C)C[C@@H](OS(C)(=O)=O)[C@H](O)C(C)(C)[C@@H]5CC[C@]43C)[C@H]12` belongs 4.36; to `C[C@H]1[C@H](C)CC[C@]2(C(=O)OCn3cccn3)CC[C@]3(C)C(=CC[C@@H]4[C@@]5(C)C[C@@H](O)[C@H](O)C(C)(C)[C@@H]5CC[C@]43C)[C@H]12`, 4.21.

For the next assay, the species on record is Oryctolagus cuniculus. The assay is described as §1. An outline of the steps:
as §2
On to `C[C@H]1[C@H](C)CC[C@]2(C(=O)OCC(=O)O)CC[C@]3(C)C(=CC[C@@H]4[C@@]5(C)C[C@@H](O)[C@H](O)C(C)(C)[C@@H]5CC[C@]43C)[C@H]12`, for which the outcome was inactive. The same measure, in the same setting: to `C[C@H]1[C@H](C)CC[C@]2(C(=O)O)CC[C@]3(C)C(=CC[C@@H]4[C@@]5(C)C[C@@H](OC(=O)CCC(=O)O)[C@H](OC(=O)CCC(=O)O)C(C)(C)[C@@H]5CC[C@]43C)[C@H]12` belongs “inactive”.
